Assay results taken from ChEMBL document CHEMBL4304743, “Discovery of ( E)- N1-(3-Fluorophenyl)- N3-(3-(2-(pyridin-2-yl)vinyl)-1 H-indazol-6-yl)malonamide (CHMFL-KIT-033) as a Novel c-KIT T670I Mutant Selective Kinase Inhibitor for Gastrointestinal Stromal Tumors (GISTs)” (J Med Chem, 2019).

Experiments:
[1] = Antiproliferative activity in mouse BAF3 cells after 72 hrs by CCK8 assay; assay type: cell-based
Procedure, shortened: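 IL-3-independent BaF3 cells carrying tel-c-KIT constructs, grown in RPMI 1640 with 10% FBS. Cells at 1.5-5 × 10^4 cells/mL mixed directly with serial compound dilutions, 72 h at 37 °C, 5% CO2. CCK-8 read-out at 450 nm, normalized to DMSO; GI50 by curve fitting.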

[2] = tested on: Mast/stem cell growth factor receptor Kit (Homo sapiens), P10721 [T670I]; assay: Inhibition of TEL fused c-KIT T670I mutant (unknown origin) transfected in mouse BAF3 cells assessed as growth inhibition after 72 hrs by CCK8 assay; assay type: cell-based
Mast/stem cell growth factor receptor Kit (Homo sapiens), P10721 [T670I], sequence (P10721 whole entry T670I, the tested form may be a part): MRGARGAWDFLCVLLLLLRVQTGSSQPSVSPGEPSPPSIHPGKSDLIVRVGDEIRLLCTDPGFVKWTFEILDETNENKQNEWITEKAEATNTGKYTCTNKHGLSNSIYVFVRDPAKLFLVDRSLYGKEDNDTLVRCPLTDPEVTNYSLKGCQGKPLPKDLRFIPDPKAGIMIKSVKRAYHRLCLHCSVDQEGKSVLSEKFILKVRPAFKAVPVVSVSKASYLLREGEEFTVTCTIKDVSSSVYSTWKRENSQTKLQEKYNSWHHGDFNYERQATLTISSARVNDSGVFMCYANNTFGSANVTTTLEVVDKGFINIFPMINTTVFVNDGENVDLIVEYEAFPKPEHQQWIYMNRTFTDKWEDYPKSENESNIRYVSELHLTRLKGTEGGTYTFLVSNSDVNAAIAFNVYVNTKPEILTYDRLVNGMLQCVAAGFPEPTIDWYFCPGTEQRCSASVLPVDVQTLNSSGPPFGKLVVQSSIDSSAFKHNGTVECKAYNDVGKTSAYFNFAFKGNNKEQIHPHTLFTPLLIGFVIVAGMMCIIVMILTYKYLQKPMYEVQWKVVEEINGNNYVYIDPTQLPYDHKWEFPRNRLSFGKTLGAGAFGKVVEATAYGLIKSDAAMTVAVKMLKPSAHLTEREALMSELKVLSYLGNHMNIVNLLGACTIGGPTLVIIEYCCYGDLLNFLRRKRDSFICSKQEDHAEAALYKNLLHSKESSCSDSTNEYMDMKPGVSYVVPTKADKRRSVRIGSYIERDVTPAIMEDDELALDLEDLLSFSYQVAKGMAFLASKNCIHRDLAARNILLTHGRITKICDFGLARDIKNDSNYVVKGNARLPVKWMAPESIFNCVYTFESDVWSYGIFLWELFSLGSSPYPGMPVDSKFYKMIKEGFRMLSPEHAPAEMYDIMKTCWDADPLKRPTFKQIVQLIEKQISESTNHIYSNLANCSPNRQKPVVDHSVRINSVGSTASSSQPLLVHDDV
Procedure, shortened: (§1)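 Tel-c-KIT-transformed BaF3 lines (IL-3 independent) kept in RPMI 1640 with 10% FBS, 2% L-glutamine and pen/strep. Cells at 1.5 to 5 × 10^4 cells/mL mixed with graded compound and incubated 72 h at 37 °C, 5% CO2. Viability by CCK-8 absorbance at 450 nm, normalized to DMSO. GI50 from dose–response fit.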

[3] = Selectivity ratio, ratio of inhibition of wild type TEL fused c-KIT (unknown origin) transfected in mouse BAF3 cells assessed as growth inhibition to inhibition of TEL fused c-KIT T670I mutant (unknown origin) transfected in mouse BAF3 cells assessed as growth inhibition; set-up: species or system Homo sapiens
Procedure, shortened: (§2)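 IL-3 independent BaF3 cells stably expressing tel-c-KIT wt or tel-c-KIT T670I, grown in RPMI 1640 with 10% FBS, 2% L-glutamine, 37 °C, 5% CO2. Suspension cells at 1.5 to 5 × 10^4 cells/mL mixed with serial compound dilutions and incubated 72 h. Viability read by CCK-8 absorbance at 450 nm, normalized to DMSO; GI50 from curve fit. Selectivity is wt GI50 over T670I GI50.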

[4] = target: Mast/stem cell growth factor receptor Kit (Homo sapiens, UniProt P10721); assay: Inhibition of wild type TEL fused c-KIT (unknown origin) transfected in mouse BAF3 cells assessed as growth inhibition after 72 hrs by CCK8 assay; assay type: cell-based; details: baf3, 72 h; procedure, shortened: as §2
Mast/stem cell growth factor receptor Kit, sequence (P10721 whole entry, the tested form may be a part): as the sequence (P10721 whole entry T670I, the tested form may be a part) above, with I670T counted along it

[5] = tested on: Mast/stem cell growth factor receptor Kit (Homo sapiens), P10721 [V559D,T670I]; assay: Inhibition of TEL fused c-KIT T670I/V559D double mutant (unknown origin) transfected in mouse BAF3 cells assessed as growth inhibition after 72 hrs by CCK8 assay; assay type: cell-based; procedure, shortened: as §1
Mast/stem cell growth factor receptor Kit (Homo sapiens), P10721 [V559D,T670I], sequence (P10721 whole entry V559D/T670I, the tested form may be a part): as the sequence (P10721 whole entry T670I, the tested form may be a part) above, with V559D counted along it

[6] = tested on: Mast/stem cell growth factor receptor Kit (Homo sapiens), P10721 [A829P]; assay: Inhibition of TEL fused c-KIT A829P mutant (unknown origin) transfected in mouse BAF3 cells assessed as growth inhibition after 72 hrs by CCK8 assay; assay type: cell-based; procedure, shortened: as §1
Mast/stem cell growth factor receptor Kit (Homo sapiens), P10721 [A829P], sequence (P10721 whole entry A829P, the tested form may be a part): as the sequence (P10721 whole entry T670I, the tested form may be a part) above, with I670T, A829P counted along it

[7] = tested on: Mast/stem cell growth factor receptor Kit (Homo sapiens), P10721 [V559G]; assay: Inhibition of TEL fused c-KIT V559G mutant (unknown origin) transfected in mouse BAF3 cells assessed as growth inhibition after 72 hrs by CCK8 assay; assay type: cell-based; procedure, shortened: as §1
Mast/stem cell growth factor receptor Kit (Homo sapiens), P10721 [V559G], sequence (P10721 whole entry V559G, the tested form may be a part): as the sequence (P10721 whole entry T670I, the tested form may be a part) above, with V559G, I670T counted along it

[8] = tested on: Mast/stem cell growth factor receptor Kit (Homo sapiens), P10721 [N822K]; assay: Inhibition of TEL fused c-KIT N822K mutant (unknown origin) transfected in mouse BAF3 cells assessed as growth inhibition after 72 hrs by CCK8 assay; assay type: cell-based; procedure, shortened: as §1
Mast/stem cell growth factor receptor Kit (Homo sapiens), P10721 [N822K], sequence (P10721 whole entry N822K, the tested form may be a part): as the sequence (P10721 whole entry T670I, the tested form may be a part) above, with I670T, N822K counted along it

[9] = tested on: Mast/stem cell growth factor receptor Kit (Homo sapiens), P10721 [V654A]; assay: Inhibition of TEL fused c-KIT V654A mutant (unknown origin) transfected in mouse BAF3 cells assessed as growth inhibition after 72 hrs by CCK8 assay; assay type: cell-based; procedure, shortened: as §1
Mast/stem cell growth factor receptor Kit (Homo sapiens), P10721 [V654A], sequence (P10721 whole entry V654A, the tested form may be a part): as the sequence (P10721 whole entry T670I, the tested form may be a part) above, with V654A, I670T counted along it

[10] = tested on: Mast/stem cell growth factor receptor Kit (Homo sapiens), P10721 [L576P]; assay: Inhibition of TEL fused c-KIT L576P mutant (unknown origin) transfected in mouse BAF3 cells assessed as growth inhibition after 72 hrs by CCK8 assay; assay type: cell-based; procedure, shortened: as §1
Mast/stem cell growth factor receptor Kit (Homo sapiens), P10721 [L576P], sequence (P10721 whole entry L576P, the tested form may be a part): as the sequence (P10721 whole entry T670I, the tested form may be a part) above, with L576P, I670T counted along it

[11] = tested on: Mast/stem cell growth factor receptor Kit (Homo sapiens), P10721 [V559D]; assay: Inhibition of TEL fused c-KIT V559D mutant (unknown origin) transfected in mouse BAF3 cells assessed as growth inhibition after 72 hrs by CCK8 assay; assay type: cell-based; procedure, shortened: as §1
Mast/stem cell growth factor receptor Kit (Homo sapiens), P10721 [V559D], sequence (P10721 whole entry V559D, the tested form may be a part): as the sequence (P10721 whole entry T670I, the tested form may be a part) above, with V559D, I670T counted along it

[12] = tested on: Mast/stem cell growth factor receptor Kit (Homo sapiens), P10721 [D816V]; assay: Inhibition of TEL fused c-KIT D816V mutant (unknown origin) transfected in mouse BAF3 cells assessed as growth inhibition after 72 hrs by CCK8 assay; assay type: cell-based; procedure, shortened: as §1
Mast/stem cell growth factor receptor Kit (Homo sapiens), P10721 [D816V], sequence (P10721 whole entry D816V, the tested form may be a part): as the sequence (P10721 whole entry T670I, the tested form may be a part) above, with I670T, D816V counted along it

[13] = tested on: Mast/stem cell growth factor receptor Kit (Homo sapiens), P10721 [D820E]; assay: Inhibition of TEL fused c-KIT D820E mutant (unknown origin) transfected in mouse BAF3 cells assessed as growth inhibition after 72 hrs by CCK8 assay; assay type: cell-based; procedure, shortened: as §1
Mast/stem cell growth factor receptor Kit (Homo sapiens), P10721 [D820E], sequence (P10721 whole entry D820E, the tested form may be a part): as the sequence (P10721 whole entry T670I, the tested form may be a part) above, with I670T, D820E counted along it

[14] = tested on: Mast/stem cell growth factor receptor Kit (Homo sapiens), P10721 [V559A]; assay: Inhibition of TEL fused c-KIT V559A mutant (unknown origin) transfected in mouse BAF3 cells assessed as growth inhibition after 72 hrs by CCK8 assay; assay type: cell-based; procedure, shortened: as §1
Mast/stem cell growth factor receptor Kit (Homo sapiens), P10721 [V559A], sequence (P10721 whole entry V559A, the tested form may be a part): as the sequence (P10721 whole entry T670I, the tested form may be a part) above, with V559A, I670T counted along it

[15] = tested on: Mast/stem cell growth factor receptor Kit (Homo sapiens), P10721 [V559D,V654A]; assay: Inhibition of TEL fused c-KIT V654A/V559D double mutant (unknown origin) transfected in mouse BAF3 cells assessed as growth inhibition after 72 hrs by CCK8 assay; assay type: cell-based; procedure, shortened: as §1
Mast/stem cell growth factor receptor Kit (Homo sapiens), P10721 [V559D,V654A], sequence (P10721 whole entry V559D/V654A, the tested form may be a part): as the sequence (P10721 whole entry T670I, the tested form may be a part) above, with V559D, V654A, I670T counted along it

[16] = tested on: Mast/stem cell growth factor receptor Kit (Homo sapiens), P10721 [D816H]; assay: Inhibition of TEL fused c-KIT D816H mutant (unknown origin) transfected in mouse BAF3 cells assessed as growth inhibition after 72 hrs by CCK8 assay; assay type: cell-based; procedure, shortened: as §1
Mast/stem cell growth factor receptor Kit (Homo sapiens), P10721 [D816H], sequence (P10721 whole entry D816H, the tested form may be a part): as the sequence (P10721 whole entry T670I, the tested form may be a part) above, with I670T, D816H counted along it

Compound | GI50 at 72 h [1] [µM] | GI50 [2] [µM] | GI50 [4] [µM] | further results
O=C(CC(=O)Nc1ccc2c(/C=C/c3ccccn3)n[nH]c2c1)Nc1ccc(Cl)c(C(F)(F)F)c1 | 7.4 | 0.002 | 0.025 | RatioGI50 [3]: 12
O=C(Nc1ccc2c(/C=C/c3ccccn3)n[nH]c2c1)c1ccc(Cl)c(C(F)(F)F)c1 | 1.71 | 1.71 | 2.97 | 
Cc1ccc(-c2n[nH]c3cc(NC(=O)CC(=O)Nc4ccc(Cl)c(C(F)(F)F)c4)ccc23)cn1 | 4.91 | 0.059 | 0.183 | 
O=C(CC(=O)Nc1ccc2c(-c3cccc(F)c3)n[nH]c2c1)Nc1ccc(Cl)c(C(F)(F)F)c1 | > 10 | 0.179 | 1.12 | 
Cc1cccc(NC(=O)CC(=O)Nc2ccc3c(/C=C/c4ccccn4)n[nH]c3c2)c1 | > 10 | 0.17 | 1.43 | 
O=C(Nc1ccc(Cl)c(C(F)(F)F)c1)C1(C(=O)Nc2ccc3c(/C=C/c4ccccn4)n[nH]c3c2)CC1 | > 10 | 0.23 | 1 | 
O=C(CC(=O)Nc1ccc2cn[nH]c2c1)Nc1ccc(Cl)c(C(F)(F)F)c1 | > 10 | 2.67 | > 10 | 
CNC(=O)c1cncc(-c2n[nH]c3cc(NC(=O)CC(=O)Nc4ccc(Cl)c(C(F)(F)F)c4)ccc23)c1 | > 10 | 4.84 | > 10 | 
O=C(Nc1ccc(Cl)c(C(F)(F)F)c1)Nc1ccc2c(/C=C/c3ccccn3)n[nH]c2c1 | 1.9 | 1.15 | 1.6 | 
CN1CCN(Cc2ccc(-c3n[nH]c4cc(NC(=O)CC(=O)Nc5ccc(Cl)c(C(F)(F)F)c5)ccc34)cc2)CC1 | 0.911 | 0.012 | 0.019 | 
Cn1cc(-c2n[nH]c3cc(NC(=O)CC(=O)Nc4ccc(Cl)c(C(F)(F)F)c4)ccc23)cn1 | > 10 | 0.023 | 0.35 | RatioGI50 [3]: 7 - 15
O=C(CC(=O)Nc1ccc2c(-c3cccnc3)n[nH]c2c1)Nc1ccc(Cl)c(C(F)(F)F)c1 | > 10 | 0.045 | 0.32 | RatioGI50 [3]: 7 - 15
O=C(CC(=O)Nc1ccc2c(/C=C/c3ccccn3)n[nH]c2c1)Nc1ccc(F)cc1 | 5.86 | 0.111 | 0.554 | 
O=C(CC(=O)Nc1ccc2c(/C=C/c3ccccn3)n[nH]c2c1)Nc1cccc(Cl)c1 | 3.61 | 0.111 | 0.923 | 
O=C(CC(=O)Nc1ccc2c(/C=C/c3ccccn3)n[nH]c2c1)Nc1cccc(C(F)(F)F)c1 | > 10 | 0.086 | 0.216 | 
CN(C)c1cccc(NC(=O)CC(=O)Nc2ccc3c(/C=C/c4ccccn4)n[nH]c3c2)c1 | > 10 | 0.594 | 3.87 | 
O=C(CC(=O)Nc1ccccc1F)Nc1ccc2c(/C=C/c3ccccn3)n[nH]c2c1 | 5.09 | 0.312 | 2.16 | 
CN1CCN(c2cccc(NC(=O)CC(=O)Nc3ccc4c(/C=C/c5ccccn5)n[nH]c4c3)c2)CC1 | > 10 | 6.17 | > 10 | 
CNC(=O)c1ccccc1Sc1ccc2c(/C=C/c3ccccn3)n[nH]c2c1 [AXITINIB] |  | 0.108 | 0.105 | GI50 [5]: 0.129 µM; GI50 [6]: 0.406 µM; GI50 [7]: 0.002 µM; GI50 [8]: 1.72 µM; GI50 [9]: 0.014 µM; GI50 [10]: 0.007 µM; GI50 [11]: 0.012 µM; GI50 [12]: 2.02 µM; GI50 [13]: 0.156 µM; GI50 [14]: 0.005 µM; GI50 [15]: 0.013 µM; GI50 [16]: 1.82 µM
CN1CCN(c2ccc(-c3n[nH]c4cc(NC(=O)CC(=O)Nc5ccc(Cl)c(C(F)(F)F)c5)ccc34)cc2)CC1 | 1.35 | 0.012 | 0.025 | 
COc1cccc(NC(=O)CC(=O)Nc2ccc3c(/C=C/c4ccccn4)n[nH]c3c2)c1 | > 10 | 0.234 | 2.74 | 
O=C(Cc1ccc(Cl)c(C(F)(F)F)c1)Nc1ccc2c(/C=C/c3ccccn3)n[nH]c2c1 | 3.79 | 3.18 | 5.5 | 
CNC(=O)c1ccc(-c2n[nH]c3cc(NC(=O)CC(=O)Nc4ccc(Cl)c(C(F)(F)F)c4)ccc23)cc1 | > 10 | 0.057 | 0.338 | RatioGI50 [3]: 6
O=C(CC(=O)Nc1ccc2c(/C=C/c3ccccn3)n[nH]c2c1)Nc1ccccc1 | 6.72 | 0.117 | 2.22 | RatioGI50 [3]: 19
O=C(CC(=O)Nc1ccc2c(/C=C/c3ccccn3)n[nH]c2c1)Nc1cccc(Br)c1 | 6.09 | 0.113 | 0.943 | 
Cc1n[nH]c2cc(NC(=O)CC(=O)Nc3ccc(Cl)c(C(F)(F)F)c3)ccc12 | > 10 | 1.88 | > 10 | 
O=C(CC(=O)Nc1cc(F)ccc1F)Nc1ccc2c(/C=C/c3ccccn3)n[nH]c2c1 | 5.08 | 0.847 | 3.46 | 
O=C(CC(=O)Nc1ccc2c(/C=C/c3ccccn3)n[nH]c2c1)Nc1cc(F)cc(F)c1 | 4.24 | 0.399 | 1.87 | 
O=C(CC(=O)Nc1c(F)c(F)c(F)c(F)c1F)Nc1ccc2c(/C=C/c3ccccn3)n[nH]c2c1 | 3.68 | 1.3 | 2.95 | 
NC(=O)c1cccc(-c2n[nH]c3cc(NC(=O)CC(=O)Nc4ccc(Cl)c(C(F)(F)F)c4)ccc23)c1 | > 10 | 0.339 | 1.55 | 
